The record followed here is ChEMBL document CHEMBL3425484, “Novel N-benzenesulfonyl sophocarpinol derivatives as coxsackie B virus inhibitors” (ACS Med Chem Lett, 2015).

pIC50: −log10 of the molar value.

A word on the pIC50: it is the negative decadic logarithm of the IC50, by convention in mol/L.

The nature of data set [1]: Cytotoxicity against african green monkey Vero cells assessed as inhibition of cell growth after 24 hrs by CPE assay. Format: cell-based. The following applies: chlorocebus sabaeus, read-out: TC50.
In data set [2] the test system is Coxsackievirus. The data set is described as follows: Antiviral activity against Coxsackievirus B3 infected in african green monkey Vero cells assessed as reduction in viral-induced cytopathic effect. Format: functional, organism-based. The essentials: (§1)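 Vero (African green monkey kidney) cells were infected with the CVB subtype and scored by viral cytopathogenic effect (CPE) reduction, with ribavirin as the positive control. IC50 is the concentration that inhibits CVB growth by 50%.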

Data set [3] can be described thus: Selectivity index, ratio of TC50 for african green monkey Vero cells to IC50 for Coxsackievirus B3 infected in african green monkey Vero cells. Format: toxicity, cell-based. The following applies: read-out: Selectivity Index. The essentials:
(§2)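 SI is calculated as TC50 (50% inhibition of Vero cell growth) divided by IC50 (50% inhibition of the respective CVB subtype's growth, from the CPE assay in Vero cells, ribavirin as positive control).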

The subject of data set [4] is Coxsackievirus. The data set is described as follows: Antiviral activity against Coxsackievirus B1 infected in african green monkey Vero cells assessed as reduction in viral-induced cytopathic effect. Format: functional, organism-based. The procedure, abridged:
as §1
(Protection from cytopathic effect is a common read-out in antiviral testing.)

Data set [5] deals with Coxsackievirus. The data set is described as follows: Antiviral activity against Coxsackievirus B2 infected in african green monkey Vero cells assessed as reduction in viral-induced cytopathic effect. Format: functional, organism-based. The essentials:
as §1

For data set [6], the system named is Coxsackievirus. As to the kind of experiment: Antiviral activity against Coxsackievirus B5 infected in african green monkey Vero cells assessed as reduction in viral-induced cytopathic effect. Format: functional, organism-based. The procedure, abridged:
as §1

The subject of data set [7] is Coxsackievirus. The data set is described as follows: Antiviral activity against Coxsackievirus B6 infected in african green monkey Vero cells assessed as reduction in viral-induced cytopathic effect. Format: functional, organism-based. The essentials:
as §1

The nature of data set [8]: Selectivity index, ratio of TC50 for african green monkey Vero cells to IC50 for Coxsackievirus B1 infected in african green monkey Vero cells. Format: toxicity, cell-based. The following applies: read-out: Selectivity Index. The procedure, abridged:
as §2

Data set [9] can be described thus: Selectivity index, ratio of TC50 for african green monkey Vero cells to IC50 for Coxsackievirus B2 infected in african green monkey Vero cells. Format: toxicity, cell-based. The following applies: read-out: Selectivity Index. The procedure, abridged:
as §2

A short description of data set [10]: Selectivity index, ratio of TC50 for african green monkey Vero cells to IC50 for Coxsackievirus B5 infected in african green monkey Vero cells. Format: toxicity, cell-based. The following applies: read-out: Selectivity Index. The procedure, abridged:
as §2

Data set [11] is described as follows: Selectivity index, ratio of TC50 for african green monkey Vero cells to IC50 for Coxsackievirus B6 infected in african green monkey Vero cells. The following applies: read-out: Selectivity Index. Format: toxicity, cell-based. The procedure, abridged:
as §2

Take `O=[N+]([O-])c1ccccc1S(=O)(=O)N1C[C@@H]2CCCN3CCC[C@@H]([C@H]23)[C@H]1/C=C\CCO`: the CC50 at 24 h in data set [1] was 354 µM. The pIC50 is 5.64 in data set [2]; 5.84 in data set [4]; 5.84 in [5]; 5.44 in data set [6]; 6.21 in data set [7]. In addition, the selectivity ratio in data set [3] was found to be 153; in data set [8], 116; in data set [9], 117; in [10] it was 46.8; in data set [11], 276.
For `NC(=O)c1ncn([C@@H]2O[C@H](CO)[C@@H](O)[C@H]2O)n1` [RIBAVIRIN], in [1], the CC50 at 24 h was determined as 8200 µM. Moreover, the pIC50 in data set [2] is 3.16; in [4], 2.71; in data set [5] it was 2.68; in data set [6], 3.04; in [7], 2.77.
For `O=C(O)CCC[C@@H]1[C@H]2CCCN3CCC[C@@H](CN1S(=O)(=O)c1ccc(C(F)(F)F)cc1)[C@@H]23`, the CC50 at 24 h in data set [1] turned out to be 392 µM. Further, in data set [2], the pIC50 was 4.12. The selectivity ratio in data set [3] is 5.2.
For `O=S(=O)(c1ccc(C(F)(F)F)cc1)N1C[C@@H]2CCCN3CCC[C@@H]([C@H]23)[C@H]1/C=C\CCO`, in that order: 93.5 µM, 5.38 and 22.4.
Turning to `COC(=O)C/C=C\[C@@H]1[C@H]2CCCN3CCC[C@@H](CN1S(=O)(=O)c1cccc(C#N)c1)[C@@H]23`, the CC50 at 24 h in [1] was determined as 543 µM. The pIC50 in [2] is 5.51; in [4], 5.59; in [5], 4.90; in data set [6] it was 4.98; in data set [7], 5.55. Moreover, the selectivity ratio was 177 in data set [3]; 188 in data set [8]; 38.9 in data set [9]; 46.7 in [10]; 174 in data set [11].
As to `O=C(O)C/C=C/[C@@H]1[C@H]2CCCN3CCC[C@@H](CN1S(=O)(=O)c1ccc(C(F)(F)F)cc1)[C@@H]23`, in data set [1], the CC50 at 24 h is 1470 µM. Moreover, the negative-log IC50 (pIC50) in data set [2] is 4.47. Moreover, the selectivity ratio in data set [3] stood at 43.6.
`COC(=O)C/C=C\[C@@H]1[C@H]2CCCN3CCC[C@@H](CN1S(=O)(=O)c1ccccc1[N+](=O)[O-])[C@@H]23`: in data set [1], the CC50 at 24 h was found to be 481 µM. The pIC50 in [2] is 5.28. The selectivity ratio in data set [3] stood at 92.1.
In the case of `O=S(=O)(c1cccc(C(F)(F)F)c1)N1C[C@@H]2CCCN3CCC[C@@H]([C@H]23)[C@H]1/C=C\CCO`, the CC50 at 24 h in data set [1] came out at 93.5 µM. Further, the pIC50 in data set [2] was 4.82. Besides, the selectivity ratio in data set [3] was 6.2.
On to `COC(=O)C/C=C\[C@@H]1[C@H]2CCCN3CCC[C@@H](CN1S(=O)(=O)c1cccc(C(F)(F)F)c1)[C@@H]23`, for which the CC50 at 24 h in data set [1] is 198 µM. For the same compound, in data set [2], the negative logarithm of the IC50 (pIC50) was 5.65. Moreover, in [3], the selectivity ratio came to 88.3.
Turning to `N#Cc1ccccc1S(=O)(=O)N1C[C@@H]2CCCN3CCC[C@@H]([C@H]23)[C@H]1/C=C/CC(=O)O`, the CC50 at 24 h in data set [1] was determined as 466 µM. For the same compound, the pIC50 in [2] is 4.64. For the same compound, the selectivity ratio in data set [3] amounted to 20.5.
Turning to `COC(=O)CCC[C@@H]1[C@H]2CCCN3CCC[C@@H](CN1S(=O)(=O)c1cccc(C(F)(F)F)c1)[C@@H]23`, the CC50 at 24 h in data set [1] turned out to be 193 µM. The negative logarithm of the IC50 (pIC50) was 5.70 in data set [2], 5.89 in data set [4], 5.12 in data set [5] and 6.36 in data set [7]. The selectivity ratio was 92.4 in data set [3], 144 in data set [8], 16.7 in data set [9] and 139 in data set [11].
As to `COC(=O)C/C=C\[C@@H]1[C@H]2CCCN3CCC[C@@H](CN1S(=O)(=O)c1ccc([N+](=O)[O-])cc1)[C@@H]23`, the CC50 at 24 h in data set [1] is 186 µM. Further, in [2], the pIC50 was 5.15. The selectivity ratio in data set [3] amounted to 26.4.
With `COC(=O)C/C=C/[C@@H]1[C@H]2CCCN3CCC[C@@H](CN1S(=O)(=O)c1cccc(C#N)c1)[C@@H]23`, in data set [1], the CC50 at 24 h stood at 72.4 µM. The pIC50 in [2] was 5.14. For the same compound, in data set [3], the selectivity ratio is 9.9.
Take `COC(=O)CCC[C@@H]1[C@H]2CCCN3CCC[C@@H](CN1S(=O)(=O)c1cccc([N+](=O)[O-])c1)[C@@H]23`: the CC50 at 24 h in data set [1] came to 68.9 µM. Moreover, the pIC50 in [2] was 5.45. For the same compound, the selectivity ratio in data set [3] came out at 19.7.
For the compound `COC(=O)C/C=C\[C@@H]1[C@H]2CCCN3CCC[C@@H](CN1S(=O)(=O)c1ccccc1C#N)[C@@H]23`, the CC50 at 24 h in data set [1] worked out at 289 µM. Moreover, the pIC50 in data set [2] is 5.38. The selectivity ratio in data set [3] amounted to 68.7.
